In brackets after ≈: the same amount, converted by molar mass. Activity calls are given as the source filed them. No cut-off for these calls is given here.
How the values were obtained:
Cryptococcus neoformans [1] = assay: Antifungal activity against Cryptococcus neoformans ATCC 90113 after 70 to 74 hrs by alamar blue dye based CLSI method; type: functional
SK-OV-3 = assay: Cytotoxicity against human SKOV3 cells assessed as reduction in cell viability after 48 hrs by neutral red uptake assay; type: cell-based; details: sk-ov-3, 48 h
Method in brief: (§1)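 Cells seeded at 25 000 per well and grown 24 h to confluence, then exposed to peptides up to 10 μg/mL for 48 h; viability by modified neutral red uptake; doxorubicin positive control, DMSO negative control.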

SK-MEL = assay: Cytotoxicity against human SK-MEL cells assessed as reduction in cell viability after 48 hrs by neutral red uptake assay; type: cell-based; method in brief: as §1
BT-549 = assay: Cytotoxicity against human BT549 cells assessed as reduction in cell viability after 48 hrs by neutral red uptake assay; type: cell-based; details: bt-549, 48 h; method in brief: as §1
LLC-PK1 = assay: Cytotoxicity against pig LLC-PK1 cells assessed as reduction in cell viability after 48 hrs by neutral red uptake assay; type: cell-based, Sus scrofa; details: llc-pk1, 48 h; method in brief: as §1
Vero = assay: Cytotoxicity against African green monkey Vero cells assessed as reduction in cell viability after 48 hrs by neutral red uptake assay; type: cell-based; details: chlorocebus sabaeus; method in brief: as §1
[2] = Selectivity index, ratio of cytotoxicity against human SKOV3 cells to IC50 for Cryptococcus neoformans ATCC 90113; type: toxicity, cell-based; details: read-out: Selectivity Index
[3] = Selectivity index, ratio of cytotoxicity against human SK-MEL cells to IC50 for Cryptococcus neoformans ATCC 90113; type: toxicity, cell-based; details: read-out: Selectivity Index
[4] = Selectivity index, ratio of cytotoxicity against human BT549 cells to IC50 for Cryptococcus neoformans ATCC 90113; type: toxicity, cell-based; details: read-out: Selectivity Index
[5] = Selectivity index, ratio of cytotoxicity against pig LLC-PK1 cells to IC50 for Cryptococcus neoformans ATCC 90113; type: toxicity, cell-based; details: read-out: Selectivity Index
[6] = Selectivity index, ratio of cytotoxicity against African green monkey VERO cells to IC50 for Cryptococcus neoformans ATCC 90113; type: toxicity, cell-based; details: read-out: Selectivity Index
Staphylococcus aureus [7] = assay: Antibacterial activity against Staphylococcus aureus ATCC 29213 after […] hrs by alamar blue dye based CLSI method; type: functional
Staphylococcus aureus [8] = assay: Antibacterial activity against methicillin-resistant Staphylococcus aureus ATCC 33591 after 16 to 20 hrs by alamar blue dye based CLSI method; type: functional
[9] = Selectivity index, ratio of cytotoxicity against human SKOV3 cells to IC50 for Staphylococcus aureus ATCC 29213; type: toxicity, cell-based; details: read-out: Selectivity Index
Method in brief: (§2)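 Selectivity index is the ratio CTX/IC50. For CTX, cells were seeded at 25 000 per well and grown 24 h, then exposed to peptide up to 10 μg/mL for 48 h, with viability by neutral red uptake. […] The inoculum was 5 × 10^5 CFU/mL, with OD530 read before and after incubation.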

[10] = Selectivity index, ratio of cytotoxicity against human SK-MEL cells to IC50 for Staphylococcus aureus ATCC 29213; type: toxicity, cell-based; details: read-out: Selectivity Index; method in brief: as §2
[11] = Selectivity index, ratio of cytotoxicity against human BT549 cells to IC50 for Staphylococcus aureus ATCC 29213; type: toxicity, cell-based; details: read-out: Selectivity Index; method in brief: as §2
[12] = Selectivity index, ratio of cytotoxicity against pig LLC-PK1 cells to IC50 for Staphylococcus aureus ATCC 29213; type: toxicity, cell-based; details: read-out: Selectivity Index; method in brief: as §2
[13] = Selectivity index, ratio of cytotoxicity against African green monkey VERO cells to IC50 for Staphylococcus aureus ATCC 29213; type: toxicity, cell-based; details: read-out: Selectivity Index; method in brief: as §2
[14] = Selectivity index, ratio of cytotoxicity against human SKOV3 cells to IC50 for methicillin-resistant Staphylococcus aureus ATCC 33591; type: toxicity, cell-based; details: read-out: Selectivity Index
Method in brief: (§3)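 Selectivity index is the ratio CTX/IC50. For CTX, cells were seeded at 25 000 per well and grown 24 h, then given peptide up to 10 μg/mL for 48 h, with neutral red uptake read-out. […] OD530 was read before and after 16−20 h at 35 °C.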

[15] = Selectivity index, ratio of cytotoxicity against human SK-MEL cells to IC50 for methicillin-resistant Staphylococcus aureus ATCC 33591; type: toxicity, cell-based; details: read-out: Selectivity Index; method in brief: as §3
[16] = Selectivity index, ratio of cytotoxicity against human BT549 cells to IC50 for methicillin-resistant Staphylococcus aureus ATCC 33591; type: toxicity, cell-based; details: read-out: Selectivity Index; method in brief: as §3
[17] = Selectivity index, ratio of cytotoxicity against pig LLC-PK1 cells to IC50 for methicillin-resistant Staphylococcus aureus ATCC 33591; type: toxicity, cell-based; details: read-out: Selectivity Index; method in brief: as §3
[18] = Selectivity index, ratio of cytotoxicity against African green monkey VERO cells to IC50 for methicillin-resistant Staphylococcus aureus ATCC 33591; type: toxicity, cell-based; details: read-out: Selectivity Index; method in brief: as §3
Escherichia coli = assay: Antibacterial activity against Escherichia coli ATCC 35218 after 16 to 20 hrs by alamar blue dye based CLSI method; type: functional
Candida = assay: Antifungal activity against Candida; type: functional
Aspergillus = assay: Antifungal activity against Aspergillus; type: functional
Cryptococcus neoformans [19] = assay: Antifungal activity against Cryptococcus neoformans ATCC 350 after 70 to 74 hrs by alamar blue dye based CLSI method; type: functional
Cryptococcus neoformans [20] = assay: Fungicidal activity against Cryptococcus neoformans ATCC 350 at 0.39 ug/ml up to 4 hrs by time kill assay; type: functional
[21] = Metabolic stability of the compound assessed as trypsin (unknown origin)-mediated compound hydrolysis at compound to trypsin ratio of 100 to 0.5 after 2 hrs by RP-HPLC analysis; type: ADME; details: human
Method in brief: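 Peptide:trypsin 100:0.5 mol/mol in 0.1 M NH4CO3, 0.1 mM CaCl2, pH 8.3, shaken at 37 °C, 200 rpm; aliquot analysed by RP-HPLC, retention time and peak intensity compared with untreated peptide; 2 h sampling per results text.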

Cryptococcus neoformans [22] = assay: Induction of membrane permeabilization in Cryptococcus neoformans ATCC 350 assessed as increase in propidium iodide uptake at 0.39 ug/ml after 1 hr by confocal microscopic analysis; type: functional
Cryptococcus neoformans [23] = assay: Induction of membrane permeabilization in Cryptococcus neoformans ATCC 350 at 0.39 ug/ml after 1 hr using FITC labeled compound by confocal microscopic analysis; type: functional
Cryptococcus neoformans [24] = assay: Induction of nuclear fragmentation in Cryptococcus neoformans ATCC 350 at 0.39 ug/ml after 1 hr by DAPI staining based confocal microscopic analysis; type: functional
Cryptococcus neoformans [25] = assay: Induction of morphological changes in Cryptococcus neoformans ATCC 350 assessed as cell wall breakage at 0.39 ug/ml after 1 hr by uranyl acetate/lead acetate staining based scanning electron microscopic analysis; type: functional
Cryptococcus neoformans [26] = assay: Disruption of cell wall membrane in Cryptococcus neoformans ATCC 350 at 0.39 ug/ml after 1 hr by uranyl acetate/lead acetate staining based transmission electron microscopic analysis; type: functional
Cryptococcus neoformans [27] = assay: Disruption of plasma membrane in Cryptococcus neoformans ATCC 350 at 0.39 ug/ml after 1 hr by uranyl acetate/lead acetate staining based transmission electron microscopic analysis; type: functional
Cryptococcus neoformans [28] = assay: Synergistic antifungal activity against Cryptococcus neoformans ATCC 350 in presence of fluconazole by checkerboard method; type: functional
Cryptococcus neoformans [29] = assay: Synergistic antifungal activity against Cryptococcus neoformans ATCC 350 in presence of amphotericin B by checkerboard method; type: functional
Cryptococcus neoformans [30] = assay: Synergistic antifungal activity against Cryptococcus neoformans ATCC 350 assessed as fold reduction in MIC in presence of fluconazole by checkerboard method relative to control; type: functional
Cryptococcus neoformans [31] = assay: Synergistic antifungal activity against Cryptococcus neoformans ATCC 350 assessed as fold reduction in MIC in presence of amphotericin B by checkerboard method relative to control; type: functional
Cryptococcus neoformans [32] = assay: Synergistic antifungal activity against Cryptococcus neoformans ATCC 350 assessed as fold reduction in fluconazole MIC by checkerboard method relative to fluconazole alone; type: functional
Cryptococcus neoformans [33] = assay: Synergistic antifungal activity against Cryptococcus neoformans ATCC 350 assessed as fold reduction in amphotericin B MIC by checkerboard method relative to amphotericin B alone; type: functional

With COC(=O)[C@H](Cc1c[nH]c(-c2ccc(-c3ccccc3)cc2)n1)NC(=O)[C@H](Cc1c[nH]c2ccccc12)NC(=O)[C@@H](N)Cc1c[nH]c(-c2ccc(-c3ccccc3)cc2)n1 the IC50 (Cryptococcus neoformans [1]) was 0.35 µg/mL (≈ 0.439 µM), the MFC (Cryptococcus neoformans [1]) was 0.63 µg/mL (≈ 0.791 µM) and the MIC (Cryptococcus neoformans [1]) was 0.63 µg/mL (≈ 0.791 µM). It also gave an Activity (SK-OV-3) greater than 10 µg/mL, an Activity (SK-MEL) greater than 10 µg/mL and an Activity (BT-549) greater than 10 µg/mL. For the same molecule, the Activity (LLC-PK1) was greater than 10 µg/mL, the Activity (Vero) was greater than 10 µg/mL and the selectivity ratio [2] was greater than 28.6. The selectivity ratio [3] was greater than 28.6, the selectivity ratio [4] was greater than 28.6 and the selectivity ratio [5] was greater than 28.6. The selectivity ratio [6] was greater than 28.6, the IC50 (Staphylococcus aureus [7]) was 2.56 µg/mL (≈ 3.21 µM) and the MBC (Staphylococcus aureus [7]) was greater than 20 µg/mL. It also gave an MIC (Staphylococcus aureus [7]) greater than 20 µg/mL, an IC50 (Staphylococcus aureus [8]) of 1.93 µg/mL (≈ 2.42 µM) and an MBC (Staphylococcus aureus [8]) of 10 µg/mL (≈ 12.5 µM). The MIC (Staphylococcus aureus [8]) was 5 µg/mL (≈ 6.27 µM), the selectivity ratio [9] was greater than 3.9 and the selectivity ratio [10] was greater than 3.9. It also gave a selectivity ratio [11] greater than 3.9, a selectivity ratio [12] greater than 3.9 and a selectivity ratio [13] greater than 3.9. The selectivity ratio [14] was greater than 5.18, the selectivity ratio [15] was greater than 5.18 and the selectivity ratio [16] was greater than 5.18. For the same molecule, the selectivity ratio [17] was greater than 5.18, the selectivity ratio [18] was greater than 5.18 and the Activity (Escherichia coli) was “inactive”. The Activity (Candida) was “inactive”, the Activity (Aspergillus) was “inactive” and the MIC (Cryptococcus neoformans [19]) was 0.44 µM (≈ 0.351 µg/mL). For the same molecule, the Activity (Cryptococcus neoformans [20]) was “Active”, the Stability [21] was “Stable” and the Activity (Cryptococcus neoformans [22]) was “Active”. The Activity (Cryptococcus neoformans [23]) was “Active”, the Activity (Cryptococcus neoformans [24]) was “Active” and the Activity (Cryptococcus neoformans [25]) was “Active”. For the same molecule, the Activity (Cryptococcus neoformans [26]) was “Active”, the Activity (Cryptococcus neoformans [27]) was “Active” and the “fractional inhibitory concentration index (FICI)” value (Cryptococcus neoformans [28]) was 0.308. For the same molecule, the “fractional inhibitory concentration index (FICI)” value (Cryptococcus neoformans [29]) was 0.092, the “fold change (FC)” value (Cryptococcus neoformans [30]) was 16 and the “fold change (FC)” value (Cryptococcus neoformans [31]) was 32. The “fold change (FC)” value (Cryptococcus neoformans [32]) was 4 and the “fold change (FC)” value (Cryptococcus neoformans [33]) was 16.
